Measured values gathered from unrelated publications.
Protocols differ between the studies behind these lines.
Target: Serine/threonine-protein kinase 25 (STK25, Homo sapiens, UniProt O00506)

Compound | observed | action | technique | concentration | endpoint | result
O=C1NC(=O)c2cc(Nc3ccc(F)cc3)c(Nc3ccc(F)cc3)cc21 | cell-free assay |  |  | 0.5 µM | remaining signal | 101%
CCN1CCC2(CC1)NC(=O)c1c(c3ccc(Cl)c(Cl)c3n1C)C2C#N (racemic) | thermal stability |  | DSF | 10 µM | ΔTm | -0.2 °C
COc1cccc2c(NCc3ccccc3)nc(-n3c(N)nc4ccccc43)nc12 | target engagement in cells | inhibitor | chemoproteomics | 20 mM | inhibition | 3.5%
CC(C)(O)[C@H]1CC[C@H](Nc2ccc3ncc(-c4cccc(C(F)(F)F)c4)n3n2)CC1 | enzyme activity | inhibitor |  | 1 µM | remaining activity | 87%
COc1cc2ncnc(Nc3ccc(F)c(Cl)c3)c2cc1OCCCN1CCOCC1 | cell-free assay |  |  | 0.5 µM | remaining signal | 97.4%
Cn1c2c(Cl)c(Cl)ccc2c2cc[nH]c(=O)c21 | thermal stability |  | DSF | 10 µM | ΔTm | 0.5 °C
O=C(NCc1ncc(C(F)(F)F)cc1Cl)c1ccc2c(c1)C1(CCS(=O)(=O)CC1)[C@H](C1CC1)N2S(=O)(=O)c1ccc(F)cc1 | cell-free assay |  | competition with immobilised ligand | 1 µM | remaining binding | 100%
Nc1ncnc2occ(-c3ccc(NC(=O)Nc4cc(C(F)(F)F)ccc4F)cc3)c12 | cell-free assay | inhibitor |  | 20 µM | remaining signal | 77%
O=C(Nc1cnn(-c2csc(C(=O)NC3COC3)c2)c1)Nc1c(F)cccc1Cl | enzyme activity | inhibitor |  | 5 µM | remaining activity | 96.1%
O=C(Nc1ccc(Oc2ccc(F)cc2)cc1)N1CCc2ncccc2[C@H]1c1ccc(F)cc1 | cell-free assay |  | competition with immobilised ligand | 1 µM | remaining binding | 100%
CC1CCCN1c1nccc(-c2cnn3ncccc23)n1 (centres unmarked) | binding |  |  | 1 µM | remaining binding | 100%
Cc1noc([C@H]2C[C@@H](c3ccc(C(F)(F)F)cc3)CN(C(=O)N3CCS(=O)(=O)C3)C2)n1 | cell-free assay |  | competition with immobilised ligand | 1 µM | remaining binding | 89%
COc1cc2ncnc(Nc3ccc(Oc4ccccc4)c(C)c3C)c2cc1OC | enzyme activity | inhibitor |  | 1 µM | inhibition | 8%
O=C(Nc1cnn(-c2csc(C(=O)NC3COC3)c2)c1)Nc1ccccc1Cl | enzyme activity | inhibitor |  | 5 µM | remaining activity | 106%
Cc1cc(C)c(-n2ccn3nc(-c4cccnc4)cc23)cc1NC(=O)c1cc(C#N)cc(S(F)(F)(F)(F)F)c1 | cell-free assay |  | competition with immobilised ligand | 0.1 µM | remaining binding | 79.1%
O=C1Nc2ccc(Cl)cc2C1=Cc1cc(Cl)c(O)c(Cl)c1 | cell-free assay |  |  | 0.5 µM | remaining signal | 94%
CC(C)(C)c1nc2c(s1)c1nc(N)ncc1c1ccc(NS(=O)(=O)c3c(F)cccc3F)c(F)c12 | enzyme activity | inhibitor | radiometric | 1 µM | remaining activity | 57%
COc1cc(-c2cn(C3CCc4ccccc4N(CC(F)(F)F)C3=O)nn2)ccc1-n1ccc(C)n1 (centres unmarked) | cell-free assay |  | competition with immobilised ligand | 1 µM | remaining binding | 100%
CC1(C)NC(=O)c2[nH]c3c(Cl)c(Cl)ccc3c2C1C#N (centres unmarked) | thermal stability |  | DSF | 10 µM | ΔTm | 1.6 °C
CO[C@@H](C)c1c(Nc2ccc([C@H](N(C)C(=O)C3CCS(=O)(=O)CC3)C(F)(F)F)cc2)cnc2cc(Cl)nn12 | cell-free assay |  | competition with immobilised ligand | 1 µM | remaining binding | 87%
COc1cc(Cl)c(C(=O)N[C@@H](CN[C@H]2CC[C@@H](N)CC2)Cc2ccc(C#N)cc2)cc1-c1ccc(CN[C@H](C)c2ccc(C)cc2)o1 | enzyme activity | inhibitor |  | 1 µM | remaining activity | 104%
Cc1cc(NC(=O)c2cccc3cc(-c4cccc5[nH]nc(N)c45)ccc23)ccc1F | enzyme activity | inhibitor |  | 0.1 µM | activity vs control | 92%
C[C@H](c1cccc(C#N)c1)n1cc(Cl)cc(C(N)=O)c1=N | cell-free assay |  | competition with immobilised ligand | 1 µM | remaining binding | 100%
COc1cc(-c2cc(-c3ccc(N4CCNCC4)cc3)cnc2C)cc(OC)c1OC | enzyme activity | inhibitor |  | 0.1 µM | inhibition | 1%
CS(=O)(=O)N1CCCC(NC(=O)[C@H](CCC2CCCCC2)NC(=O)c2ccc(CNC(=O)c3cnc4ccccn34)cc2)C1 (some centres unmarked) | cell-free assay |  | competition with immobilised ligand | 0.1 µM | remaining binding | 100%
Cc1ccc(Nc2nccc(N(C)c3ccc4c(C)n(C)nc4c3)n2)cc1S(N)(=O)=O | enzyme activity | inhibitor |  | 0.5 µM | remaining activity | 97.3%
